Measured values published in ChEMBL document CHEMBL1156686, “Xanthine oxidase-activated prodrugs of thymidine phosphorylase inhibitors” (Eur J Med Chem, 2008).

Substrate: O=c1[nH]c(=O)n([C@H]2C[C@H](O)[C@@H](CO)O2)cc1[N+](=O)[O-]
Test: Activity of Escherichia coli thymidine phosphorylase
Procedure, shortened: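 Recombinant E. coli TP (0.00883 U per 0.2 ml) added to start a continuous spectrophotometric assay. Mix: 0.13 mM 5-nitro-2'-deoxyuridine substrate in 0.1 M potassium phosphate, pH 7.4, 25 °C, read at 355 nm in a microplate. Initial velocity compared with the mean of at least two no-inhibitor controls. Where derived, IC50 used at least five concentrations spanning the value.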

B1: Thymidine phosphorylase (Escherichia coli K-12), P07650 (protein)
chain: MFLAQEIIRKKRDGHALSDEEIRFFINGIRDNTISEGQIAALAMTIFFHDMTMPERVSLTMAMRDSGTVLDWKSLHLNGPIVDKHSTGGVGDVTSLMLGPMVAACGGYIPMISGRGLGHTGGTLDKLESIPGFDIFPDDNRFREIIKDVGVAIIGQTSSLAPADKRFYATRDITATVDSIPLITASILAKKLAEGLDALVMDVKVGSGAFMPTYELSEALAEAIVGVANGAGVRTTALLTDMNQVLASSAGNAVEVREAVQFLTGEYRNPRLFDVTMALCVEMLISGKLAKDDAEARAKLQAVLDNGKAAEVFGRMVAAQKGPTDFVENYAKYLPTAMLTKAVYADTEGFVSEMDTRALGMAVVAMGGGRRQASDTIDYSVGFTDMARLGDQVDGQRPLAVIHAKDENNWQEAAKAVKAAIKLADKAPESTPTVYRRISE
- kcat: 20 s⁻¹
